Assay results of several laboratories.
TMEM97: Sigma intracellular receptor 2 (TMEM97, Homo sapiens, UniProt Q5BJF2)
CHRM3: Muscarinic acetylcholine receptor M3 (CHRM3, Homo sapiens, UniProt P20309)
lecB: Fucose-binding lectin PA-IIL (lecB, Pseudomonas aeruginosa, UniProt Q9HYN5)
SIGMAR1: Sigma non-opioid intracellular receptor 1 (SIGMAR1, Cavia porcellus, UniProt Q60492)

SMILES	target	observed	mode	method	notes	Ki
COc1cc2c(cc1OC)CN(CCc1ccc(NC(=O)c3cccc4c(=O)c5cccc(OC)c5[nH]c34)cc1)CC2	TMEM97	ligand displacement	–	radioligand	–	0.077 µM
Cc1cc(N2CCNCC2)nc2ccccc12	CHRM3	ligand displacement	–	radioligand	cell membranes	31.6 µM
CC(C)C[C@H](NC(=O)CNC(=O)[C@H](C)NC(=O)c1ccc(S(=O)(=O)NC[C@H]2O[C@@H](C)[C@@H](O)[C@@H](O)[C@@H]2O)cc1)C(=O)N[C@@H](C)C(=O)NC[C@@H]1CCN(c2cc3c(cc2F)c(=O)c(C(=O)O)cn3C2CC2)C1	lecB	ligand displacement	–	FP	–	1.76 µM
CN1CCN(C2=Nc3ccccc3Oc3ccc(Cl)cc32)CC1	TMEM97	ligand displacement	–	radioligand	–	3.46 µM
CC1=NC2(CCN(C)CC2)C(=O)N(c2c(C)cccc2C)C1=O	SIGMAR1	cell-free assay	–	–	–	0.008 µM
c1cc(N2CCNCC2)c2cc[nH]c2c1	CHRM3	ligand displacement	–	radioligand	cell membranes	> 31.6 µM
CC(C)C[C@H](NC(=O)CNC(=O)[C@H](C)NC(=O)c1ccc(S(=O)(=O)NC[C@H]2O[C@@H](C)[C@@H](O)[C@@H](O)[C@@H]2O)cc1)C(=O)N[C@@H](C)C(=O)N1CCN(c2cc3c(cc2F)c(=O)c(C(=O)O)cn3C2CC2)CC1	lecB	ligand displacement	–	FP	–	1.92 µM
CCN(CC)CCO[C@H]1CC[C@@]2(C)C(=CC[C@@H]3[C@@H]2CC[C@]2(C)C(=O)CC[C@@H]32)C1	TMEM97	ligand displacement	–	radioligand	–	0.0193 µM
NC1C(O)C(O)C(O)C1O (stereo not drawn)	Alpha-mannosidase 2 (Drosophila melanogaster, UniProt Q24451)	enzyme activity	inhibitor	fluorescence	–	100 µM
CC(C)[C@@H](Nc1nc(Cl)nc2c1ncn2[C@H]1[C@H](O)[C@H](O)[C@]2(CN=[N+]=[N-])C[C@H]12)C1CC1	Alpha-2B adrenergic receptor (ADRA2B, Homo sapiens, UniProt P18089)	ligand displacement	–	radioligand	–	> 7.3 µM
C[C@H](N)Cn1ncc2ccc3c(c21)CCCO3	5-hydroxytryptamine receptor 1B (Htr1b, Rattus norvegicus, UniProt P28564)	ligand displacement	–	radioligand	–	5.57 µM
CN(C)CCCN1c2ccccc2CCc2ccc(Cl)cc21	TMEM97	ligand displacement	–	radioligand	–	0.2 µM
CC(C)[C@]1(O)[C@H](O)[C@@H]2O[C@]23[C@]2(O[C@H]2C[C@H]2C4=C(CC[C@@]23C)C(=O)OC4)[C@@H]1O	dCTP pyrophosphatase 1 (Homo sapiens, UniProt Q9H773)	enzyme activity	inhibitor	–	–	85 µM
Cn1cc(-c2cccc(N3CCc4c(sc5c4CC(C)(C)C5)C3=O)c2CO)cc(Nc2ccncn2)c1=O	Ephrin type-A receptor 7 (EPHA7, Homo sapiens, UniProt Q15375)	cell-free assay	–	–	–	0.548 µM
COCCCN1CCN(c2ccccc2OC)CC1	Alpha-1D adrenergic receptor (ADRA1D, Homo sapiens, UniProt P25100)	cell-free assay	–	–	–	0.17 µM
CCN(CC)CCNC(=O)c1ccc(F)cc1	SIGMAR1	ligand displacement	–	radioligand	cell membranes	8.9 µM
Cc1ncc(C)n2nc(/C=C/c3nc(N4CCCC4)cc(N4CCOCC4)n3)nc12	cAMP and cAMP-inhibited cGMP 3',5'-cyclic phosphodiesterase 10A (Pde10a, Rattus norvegicus, UniProt Q9QYJ6)	enzyme activity	inhibitor	TR-FRET	–	0.00059 µM
CN1[C@@H]2CC[C@H]1C[C@@H](OC(c1ccccc1)c1ccccc1)C2	TMEM97	ligand displacement	–	radioligand	–	0.0637 µM
